GalR3 antagonist – human GalR3 antagonism | HEK293 GalR3-CNG cAMP membrane potential fluorescence; galR3 body fused to GalR1 C-terminus | inhibition, % at 3 µM | 360,000 tested, 0.44% active;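 active = inhibition above the screen-wide average plus 3 SD, cut at about 13% in these data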;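 note: forskolin and galanin both at EC90 stimulate the cells; cAMP rise reported by CNG channel membrane potential dye signal; 0% = forskolin plus galanin with DMSO and 100% = forskolin alone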
NPR1 activator – GC-A (human) enzyme activation; activation, % at 10 µM; 370,000 tested, 0.14% active; HEK293 GC-A cells, cGMP TR-FRET, EC30 ANP; 0% at EC30 ANP, 100% saturating ANP; P16066; in the data active = activation above about 40%
Arrestin-AP2 inh – inhibitors of human beta-arrestin and AP2 interaction. inhibition, % at 10 µM. 340,000 tested, 0.31% active. FITC-arrestin peptide / GST-AP2 beads, flow cytometry; AP2 beta2 appendage carries R879A mutation;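 active = inhibition above a set limit, near 3 SD of compounds lacking own fluorescence, cut at about 54% in these data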;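 note: plate controls were DMSO wells for no effect and 5 µM unlabelled arrestin peptide for full effect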
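Material – AP2 appendage R879A on GSH beads · Buffer or medium – PBS with 0.05% Tween 20 and 0.1% BSA · Probe or stimulus – fluorescein-tagged arrestin peptide at 50 nM final · Incubation – compound with beads 12 min RT, then probe 1 h RT · Detection – high-throughput flow cytometry of beads, ex 488, em 535 nm · Evaluation – percent response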
NPR2 activator – GC-B (human) receptor activation; HEK293-GC-B cells, CNP EC30, cGMP TR-FRET; 0% at EC30 CNP, 100% saturating CNP; 370,000 tested, 0.11% active; activation, % at 10 µM; P20594;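 active = activation at 10 µM reaching about 35% in either raw or pattern-adjusted values, limit read from the data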
GalR3 antag conf – GalR3 (human) antagonism, confirmation; shares compounds with GalR3 antagonist; HEK293 GalR3 CNG cAMP biosensor, membrane potential fluorescence; galR3 fused to GalR1 carboxy tail; challenged with forskolin and galanin at EC90; inhibition, % at 3 µM; 1,600 tested, 59% active; AID 652245;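 active = inhibition above the primary screen's cutoff, the mean inhibition of all screened compounds plus 3 SD, cut at about 13% in these data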;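 note: 0% = forskolin plus galanin and 100% = forskolin alone with DMSO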
HEK-CNG parental – parental cell agonism counter-screen for GalR3 antagonists | 1,600 tested, 10% active | activation, % at 3 µM | shares compounds with GalR3 antagonist | HEK293-CNG parental cells, cAMP membrane potential fluorescence; normalised: DMSO wells 0%, forskolin wells 100%; in the data active = activation above about 1.3%
An asterisk follows results filed as active. Most compounds without a hit are left out; they make up all but 0.94% or so of the library.

Cc1cc(Br)c2nc(-c3ccc(Cl)cc3)c(Cc3cccc(Cl)c3)n2c1 was read as GalR3 antagonist -4, NPR1 activator -1 and NPR2 activator -2.
For Cc1ccc(-c2nnc(COC(=O)c3cc(=O)[nH]c4ccccc34)o2)cc1 the results were GalR3 antagonist 13*, NPR1 activator -2, Arrestin-AP2 inh -2, NPR2 activator 2, GalR3 antag conf 1 and HEK-CNG parental 0.
Screening Cc1c(C(C)C)c(=O)n(-c2ccc(S(=O)(=O)NC3CCCCC3)cc2)n1C returned GalR3 antagonist 41*, NPR1 activator 3, Arrestin-AP2 inh -9, NPR2 activator 1, GalR3 antag conf 51* and HEK-CNG parental 0.
`CCC(C)c1ccc(OCC(=O)Nc2ccc(CN3CCOCC3)cc2)cc1` (centres undefined) gave GalR3 antagonist 18*, NPR1 activator 19, Arrestin-AP2 inh 9, NPR2 activator 1, GalR3 antag conf 9 and HEK-CNG parental 0.
Screening CCOc1ccc(NS(=O)(=O)c2cc(C(=O)NCC3CCCO3)ccc2Cl)cc1 (centres undefined) returned GalR3 antagonist 1, NPR1 activator -2, Arrestin-AP2 inh 27 and NPR2 activator -1.
For COC(=O)C1=CO[C@@H](O[C@@H]2O[C@H](CO)[C@@H](O)[C@H](O)[C@H]2O)C2C1C=C[C@@]2(O)CO (some centres undefined) the results were NPR1 activator 3, Arrestin-AP2 inh -1, NPR2 activator -2, GalR3 antag conf 8 and HEK-CNG parental 0.
`Cc1nn(C)c(C)c1N1C(=O)c2cccc3c(N)ccc(c23)C1=O` gave GalR3 antagonist 12, NPR1 activator 4, Arrestin-AP2 inh -5 and NPR2 activator 5.
CC(C)(C)CN1C(N)=NC[C@@H]1Cc1ccccc1 was read as NPR1 activator 3, Arrestin-AP2 inh -2, NPR2 activator 2, GalR3 antag conf 4 and HEK-CNG parental 0.
`COc1cc(/C=N/NC(=O)C(=O)N2CCCCCC2)ccc1O` gave GalR3 antagonist 4, NPR1 activator 0, Arrestin-AP2 inh 13 and NPR2 activator -1.
`CCCCCCC(=O)NC1CCCCN(Cc2ccccc2C)C1=O` (centres undefined) gave NPR1 activator 3 and NPR2 activator 1.
`CC1(C)Cc2c(C#N)c(OCC(=O)c3ccc(Cl)cc3)nc(-c3ccco3)c2CO1` gave GalR3 antagonist -2, NPR1 activator -5, Arrestin-AP2 inh 0 and NPR2 activator -2.
NS(=O)(=O)c1ccc(NC(=S)N2CCN(c3ccc(Cl)c(Cl)c3)CC2)cc1 was read as GalR3 antagonist 21*, NPR1 activator -6, Arrestin-AP2 inh -1, NPR2 activator -1, GalR3 antag conf 37* and HEK-CNG parental -2.
Cc1cc(Br)cn2c(Cc3ccsc3)c(-c3ccco3)nc12 was read as GalR3 antagonist -3, NPR1 activator 11 and NPR2 activator 18.
`c1ccc(CCNc2ccnc3cc4ccccc4cc23)cc1` gave GalR3 antagonist 19*, NPR1 activator -18, Arrestin-AP2 inh 27, NPR2 activator -16, GalR3 antag conf -7 and HEK-CNG parental 3.3*.
Screening CN1NC(=O)c2ccccc2NC1=S returned GalR3 antagonist -6, NPR1 activator 5 and NPR2 activator 2.
For CCC12CN(C(=O)c3ccc([N+](=O)[O-])cc3)CC(CC)(CN(C(=O)c3ccc([N+](=O)[O-])cc3)C1)C2=O the results were GalR3 antagonist -8, NPR1 activator 0, Arrestin-AP2 inh 35 and NPR2 activator -3.
`CC(=O)/C=C/n1c(=S)oc2ccccc21` gave GalR3 antagonist 15*, NPR1 activator 5, NPR2 activator 3, GalR3 antag conf 2 and HEK-CNG parental 1.6*.
For CC1CN(c2ccc(C(=O)c3ccccc3C(=O)O)cc2[N+](=O)[O-])CC(C)O1 (centres undefined) the results were GalR3 antagonist 18*, NPR1 activator 3, Arrestin-AP2 inh 4, NPR2 activator 4, GalR3 antag conf -1 and HEK-CNG parental 0.
CC(=O)Nc1cccc(NC(=O)Cc2cccs2)c1 was read as GalR3 antagonist -5, NPR1 activator 6, Arrestin-AP2 inh 4 and NPR2 activator -6.
For O=S(=O)(c1ccccc1)N1CCCc2nc(-c3ccc(F)cc3)ccc21 the results were GalR3 antagonist -6, NPR1 activator 4 and NPR2 activator 3.
Screening Cc1ccc(-c2nn(-c3ccccc3)cc2/C=C(\C#N)C(=O)NCc2ccccc2)cc1 returned GalR3 antagonist 4, NPR1 activator 1, Arrestin-AP2 inh 11 and NPR2 activator 1.
For O=C(NCC1CCN(Cc2ccc(Cl)cc2)CC1)C1CCCN(c2ncnc3c2nc2n3CCCCC2)C1 (centres undefined) the results were GalR3 antagonist 62*, NPR1 activator -8, Arrestin-AP2 inh 8, NPR2 activator -10, GalR3 antag conf 84* and HEK-CNG parental 2.0*.
CCC(NC(=O)CN1CCN(c2cccc(OC)c2)CC1)c1ccccc1 (centres undefined) was read as NPR1 activator 3 and NPR2 activator 10.
Screening CCOC(=O)Cn1nnnc1C(C(C)C)N(Cc1cccs1)Cc1cc2cc(C)ccc2[nH]c1=O (centres undefined) returned GalR3 antagonist 37*, NPR1 activator -5, Arrestin-AP2 inh 3, NPR2 activator 1, GalR3 antag conf 28* and HEK-CNG parental 1.
Screening Cn1nc(CC(=O)Nc2ccc3c(c2)OCCO3)c2ccccc2c1=O returned GalR3 antagonist 100*, NPR1 activator 1, Arrestin-AP2 inh 19, NPR2 activator -3, GalR3 antag conf 106* and HEK-CNG parental 0.
`Cc1nnc2nc(N)[nH]n2c1=O` gave GalR3 antagonist -9, NPR1 activator 4 and NPR2 activator 1.
`CCCOc1cccc(C2C(C(=O)c3ccc(C)o3)=C(O)C(=O)N2c2nc(C)c(C(C)=O)s2)c1` (centres undefined) gave GalR3 antagonist 28*, NPR1 activator 9, Arrestin-AP2 inh 6, NPR2 activator -6, GalR3 antag conf 13* and HEK-CNG parental 0.
Cc1[nH]nc(SCC(=O)N2CCCCCC2)c1[N+](=O)[O-] was read as GalR3 antagonist 14*, NPR1 activator 1, Arrestin-AP2 inh 10, NPR2 activator -2, GalR3 antag conf 4 and HEK-CNG parental 0.
For C=CCC1(CC=C)CCCN1C(=O)c1cc(COc2cncc(Cl)c2)on1 the results were GalR3 antagonist 45*, NPR1 activator 2, Arrestin-AP2 inh 9, NPR2 activator -1, GalR3 antag conf 62* and HEK-CNG parental 1.

High-throughput results deposited in PubChem BioAssay by several laboratories.
